From PMC11229370 (Nucleic Acids Research, 2024)
pIC50: −log10 of the molar value.

What was measured:
[1] = target: T1, BtProRS1 (Bacillus thuringiensis, UniProt Q6HEZ6); test: Aminoacylation after pretreatment of the enzyme with H2O2, DTT, urea or GnHCl; type: biochemical
T1 sequence (Q6HEZ6 1-566): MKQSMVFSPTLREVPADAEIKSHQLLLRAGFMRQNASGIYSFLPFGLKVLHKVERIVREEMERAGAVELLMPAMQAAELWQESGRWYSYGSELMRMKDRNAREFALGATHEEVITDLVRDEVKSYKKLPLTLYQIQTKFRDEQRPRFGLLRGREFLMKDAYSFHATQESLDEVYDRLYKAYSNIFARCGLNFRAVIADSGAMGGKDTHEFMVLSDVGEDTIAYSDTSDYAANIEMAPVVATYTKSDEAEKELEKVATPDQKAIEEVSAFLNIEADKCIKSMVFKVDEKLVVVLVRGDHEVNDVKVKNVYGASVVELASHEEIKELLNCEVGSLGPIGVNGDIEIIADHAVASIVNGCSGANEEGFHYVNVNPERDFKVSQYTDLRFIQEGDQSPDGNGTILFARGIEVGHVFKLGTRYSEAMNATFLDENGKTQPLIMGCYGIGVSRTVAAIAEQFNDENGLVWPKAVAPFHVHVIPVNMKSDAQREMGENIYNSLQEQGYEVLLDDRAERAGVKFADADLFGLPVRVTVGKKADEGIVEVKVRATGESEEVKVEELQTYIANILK
How it was run: (§1)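 Purified His6-tagged enzymes were expressed in E. coli BL21-CodonPlus(DE3) and purified by Ni-NTA. Enzymes at 1000 nM were pretreated 10 min at 20°C with H2O2 (0–32 mM), DTT (0–80 mM), urea (0–3200 mM) or GnHCl (0–3200 mM). They were then diluted to 100 nM final in buffer with 4 mM ATP, 10 μM transcribed tRNA^Pro and 21.13 μM [3H]-proline, run 10 min at 30°C, with TCA filter counting; three independent experiments.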

[2] = target: T2, BtProRS2 (Bacillus thuringiensis, UniProt Q6HNZ7); test: as above; type: biochemical
T2 sequence (Q6HNZ7 1-476): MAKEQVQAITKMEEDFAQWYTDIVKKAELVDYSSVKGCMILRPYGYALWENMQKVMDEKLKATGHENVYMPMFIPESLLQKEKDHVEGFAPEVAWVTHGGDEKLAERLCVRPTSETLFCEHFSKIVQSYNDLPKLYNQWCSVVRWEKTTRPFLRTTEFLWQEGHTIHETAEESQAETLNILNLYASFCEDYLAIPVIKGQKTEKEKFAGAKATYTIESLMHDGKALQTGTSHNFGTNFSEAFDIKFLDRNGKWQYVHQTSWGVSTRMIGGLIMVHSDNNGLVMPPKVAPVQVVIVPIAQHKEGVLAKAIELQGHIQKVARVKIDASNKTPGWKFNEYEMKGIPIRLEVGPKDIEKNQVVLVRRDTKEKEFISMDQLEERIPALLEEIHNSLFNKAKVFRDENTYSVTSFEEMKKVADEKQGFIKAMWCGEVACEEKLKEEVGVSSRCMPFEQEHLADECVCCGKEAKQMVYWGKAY
How it was run: as §1

[3] = target: T1, BtProRS1; test: HF inhibition assay; type: biochemical
How it was run: (§2)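 Purified His6-tagged enzyme (100 nM final) was mixed with test compound (0.1 nM–10 μM) in 50 μl aminoacylation buffer. Incubation was 10 min at 30°C, with TCA-filter scintillation counting. Relative activity is rate with inhibitor over rate without, and curves were fitted per enzyme.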

[4] = target: T2, BtProRS2; test: HF inhibition assay; type: biochemical
How it was run: as §2

[5] = tested on: total cellular extracts of B. thuringiensis; test: HF inhibition assay with total cellular extracts; type: biochemical, Bacillus thuringiensis; conditions: 3 μg of total cellular extracts in 50-μl aminoacylation buffer, 30°C, 10 min
How it was run: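 B. thuringiensis ATCC 13367 was grown 24 h at 30°C in LB with shaking, PBS-washed, glass-bead lysed on ice in HEPES pH 7.2 buffer with protease inhibitors, and cleared. Extract (3 μg) was incubated with test compound (0.1 nM–10 μM) 10 min at 30°C; [3H]-proline charging of tRNA^Pro was filter-counted. Relative activity curves were fitted using the individual-enzyme curves to give the ProRS1 activity proportion.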

[6] = tested on: P. falciparum ProRS; conditions: cited from earlier work
[7] = tested on: T. gondii ProRS; conditions: cited from earlier work
[8] = tested on: P-type ProRS (such as Pseudomonas aeruginosa ProRS); conditions: cited from earlier work

pIC50 [1]	pIC50 [2]	Structure (SMILES)	pIC50 [3]	pIC50 [4]	IC50 for BtProRS2 lower than that for BtProRS1 ([4]; ratio of IC50 BtProRS1 to BtProRS2)	pIC50 [5]	pIC50 [6]	pIC50 [7]	less effective against a P-type ProRS than against E-type ProRS [8]
1.57	< 1.10	O[C@@H](CS)[C@@H](O)CS (racemic) [DTT, Dithiothreitol]							
		O=C(CC1NCCCC1O)Cn1cnc2cc(Br)c(Cl)cc2c1=O (stereo not drawn) [HF, halofuginone]	6.17	6.77	4 fold	~6.40	8.05	8.27	~100 fold
